Activity calls are given as the source filed them. The rule behind the calls is not given here.
Assays:
[1] = (§1) Inhibition of HIV1 Envelope glycoprotein-mediated cell-cell fusion expressed in human HL2/3 cells coincubated with human TZM-b1 cells after 6 to 8 hrs by luciferase assay; format: cell-based; settings: Human immunodeficiency virus 1, TZM-b1
[2] = system: TZM-b1; assay: as §1; format: cell-based; settings: Human immunodeficiency virus 1
[3] = system: Human immunodeficiency virus 1; assay: Antiviral activity against Human immunodeficiency virus 1 assessed as inhibition of viral replication; format: functional, organism-based
Procedure, shortened: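 NL4-3 mutant panel (D36G T20-sensitive; five T20-resistant NHR variants) infecting MT-2 cells with peptides at graded concentrations. p24 measured by ELISA on day 4. Run in triplicate as mean ± SD; IC50 and fold change vs D36G.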

| Compound | IC50 [1] [µM] | inhibition [2] | further results |
| --- | --- | --- | --- |
| Cc1ccc(C)n1-c1ccc(C(=O)O)c(OCC(=O)O)c1 | > 100 |  |  |
| Cc1ccc(C)n1-c1ccc(OCC(=O)O)c(C(=O)O)c1 | > 100 |  |  |
| Cc1cc(C(=O)O)c(C)n1-c1ccc(C(=O)O)c(O)c1 |  | inactive |  |
| Cc1ccc(C)n1-c1ccc(O)c(C(=O)O)c1 |  |  | EC50 [3]: 0.69 µM |
| Cc1cc(C(=O)O)c(C)n1-c1ccc(O)c(C(=O)O)c1 |  | inactive |  |

Source: ChEMBL document CHEMBL2321797 (J Med Chem, 2013)
